In ChEMBL document CHEMBL3286178, “Cell membrane mediated (-)-epicatechin effects on upstream endothelial cell signaling: evidence for a surface receptor” (Bioorg Med Chem Lett, 2014):
Values belong to the compound of their own block, whether it stands above or below them. The source made the active and inactive calls. The calls are words filed in the database; no cut-off is given here.

Assays:
[1] = Binding affinity to rat brain cell membrane; assay type: cell membranes
[2] = species on record: Homo sapiens; assay: Induction of PI3K in calcium free HCAEC assessed as PDK1 phosphorylation at 100 nM after 10 mins incubation by Western blot analysis in presence of wortmannin
Summary of the method: (§1)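 Ca2+-free human coronary artery endothelial cells treated 10 min with 100 nM free or dextran-conjugated compound (conjugate dose expressed as equivalent bound compound); phospho-PI3K, phospho-PDK1, phospho-AKT, phospho-eNOS (Ser1177, Ser615) and PIP3 assessed, with or without PI3K inhibitor wortmannin; Western blots representative of three independent experiments.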

[3] = molecular target: T1, Nitric oxide synthase 3 (Homo sapiens) (UniProt P29474); assay: Induction of eNOS activation in calcium free HCAEC assessed as phosphorylation at serine 1177 at 100 nM after 10 mins incubation; summary of the method: as §1
T1 sequence (whole entry): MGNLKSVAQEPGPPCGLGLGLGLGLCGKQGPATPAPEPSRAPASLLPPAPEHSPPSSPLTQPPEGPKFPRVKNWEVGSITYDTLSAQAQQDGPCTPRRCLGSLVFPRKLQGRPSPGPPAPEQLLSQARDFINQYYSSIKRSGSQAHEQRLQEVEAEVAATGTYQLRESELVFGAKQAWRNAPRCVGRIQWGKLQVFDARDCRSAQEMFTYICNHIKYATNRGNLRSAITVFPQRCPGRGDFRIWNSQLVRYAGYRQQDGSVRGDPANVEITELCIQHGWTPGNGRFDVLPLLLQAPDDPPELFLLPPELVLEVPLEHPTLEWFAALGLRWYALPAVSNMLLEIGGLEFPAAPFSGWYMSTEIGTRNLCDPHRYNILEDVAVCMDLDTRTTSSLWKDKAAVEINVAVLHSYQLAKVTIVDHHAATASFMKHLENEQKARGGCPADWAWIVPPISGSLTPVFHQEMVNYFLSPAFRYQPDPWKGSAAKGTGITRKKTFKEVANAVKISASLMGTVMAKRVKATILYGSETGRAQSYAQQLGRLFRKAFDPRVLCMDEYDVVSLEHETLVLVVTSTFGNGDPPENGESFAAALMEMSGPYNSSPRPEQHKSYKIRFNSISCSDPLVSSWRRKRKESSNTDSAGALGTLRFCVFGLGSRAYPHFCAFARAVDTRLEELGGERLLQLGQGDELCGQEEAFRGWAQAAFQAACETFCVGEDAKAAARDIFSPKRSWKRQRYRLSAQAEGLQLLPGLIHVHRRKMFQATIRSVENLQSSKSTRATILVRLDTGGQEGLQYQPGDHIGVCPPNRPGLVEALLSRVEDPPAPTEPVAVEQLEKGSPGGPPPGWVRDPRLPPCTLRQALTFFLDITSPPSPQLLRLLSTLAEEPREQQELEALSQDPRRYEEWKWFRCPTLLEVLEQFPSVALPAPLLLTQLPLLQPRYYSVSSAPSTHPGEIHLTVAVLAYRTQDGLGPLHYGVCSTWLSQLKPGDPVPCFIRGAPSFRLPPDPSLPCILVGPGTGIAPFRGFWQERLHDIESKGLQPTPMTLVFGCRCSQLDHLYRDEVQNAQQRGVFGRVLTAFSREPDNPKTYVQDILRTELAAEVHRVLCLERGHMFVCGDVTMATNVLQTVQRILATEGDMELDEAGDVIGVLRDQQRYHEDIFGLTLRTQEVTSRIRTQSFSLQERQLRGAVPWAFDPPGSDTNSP

[4] = molecular target: T1, Nitric oxide synthase 3 (Homo sapiens); assay: Induction of eNOS activation in calcium free HCAEC assessed as phosphorylation at serine 615 at 100 nM after 10 mins incubation; summary of the method: as §1
[5] = molecular target: T1, Nitric oxide synthase 3 (Homo sapiens); assay: Induction of eNOS activation in calcium free HCAEC assessed as phosphorylation at serine 615 at 100 nM after 10 mins incubation in presence of wortmannin; summary of the method: as §1
[6] = species on record: Homo sapiens; assay: Induction of PI3K phosphorylation in calcium free HCAEC at 100 nM after 10 mins incubation by Western blot analysis; summary of the method: as §1
[7] = species on record: Homo sapiens; assay: Effect on eNOS phosphorylation at Thr 495 in calcium free HCAEC at 100 nM after 10 mins incubation; assay type: functional
[8] = species on record: Homo sapiens; assay: Induction of PI3K in calcium free HCAEC assessed as Akt phosphorylation at 100 nM after 10 mins incubation by Western blot analysis in presence of wortmannin; summary of the method: as §1
[9] = species on record: Homo sapiens; assay: Induction of PIP3 level in calcium free HCAEC at 100 nM after 10 mins incubation by Western blot analysis in presence of wortmannin; assay type: functional; summary of the method: as §1
[10] = species on record: Homo sapiens; assay: Induction of PI3K in calcium free HCAEC assessed as PDK1 phosphorylation at 100 nM after 10 mins incubation by Western blot analysis; summary of the method: as §1
[11] = tested on: brain; assay: Binding affinity to rat brain cell membrane at 10 uM
[12] = species on record: Homo sapiens; assay: Induction of PIP3 level in calcium free HCAEC at 100 nM after 10 mins incubation by Western blot analysis; assay type: functional; summary of the method: as §1
[13] = species on record: Homo sapiens; assay: Induction of PI3K phosphorylation in calcium free HCAEC at 100 nM after 10 mins incubation by Western blot analysis in presence of wortmannin; summary of the method: as §1
[14] = species on record: Homo sapiens; assay: Induction of PI3K in calcium free HCAEC assessed as Akt phosphorylation at 100 nM after 10 mins incubation by Western blot analysis; summary of the method: as §1
[15] = molecular target: T1, Nitric oxide synthase 3 (Homo sapiens); assay: Induction of eNOS activation in calcium free HCAEC assessed as phosphorylation at serine 1177 at 100 nM after 10 mins incubation in presence of wortmannin; summary of the method: as §1

Compound: O=C(O[C@@H]1Cc2c(O)cc(O)cc2O[C@@H]1c1cc(O)c(O)c(O)c1)c1cc(O)c(O)c(O)c1 [EPIGALOCATECHIN GALLATE]
- Ki [1]: 25 nM

- Activity [2]: inactive
- Activity [3]: Active
- Activity [4]: Active
- Activity [5]: inactive
- Activity [6]: Active
- Activity [8]: inactive
- Activity [10]: Active
- Activity [13]: inactive
- Activity [14]: Active
- Activity [15]: inactive
Compound: Oc1cc(O)c2c(c1)O[C@H](c1ccc(O)c(O)c1)[C@H](O)C2
- Activity [7]: inactive
- Activity [9]: inactive
- Activity [11]: inactive
- Activity [12]: Active

Compound: O=C(O[C@@H]1Cc2c(O)cc(O)cc2O[C@@H]1c1ccc(O)c(O)c1)c1cc(O)c(O)c(O)c1 [EPICATECHIN GALLATE]
- Ki [1]: 25 nM

Compound: Oc1ccc(/C=C/c2cc(O)cc(O)c2)cc1 [RESVERATROL]
- Ki [1]: 102 nM
